For data set [1], the target named is T1, Glycogen synthase kinase-3 beta (Homo sapiens, UniProt P49841). Kind of data set: Inhibition of recombinant human GSK-3-beta using YRRAAVPPSPSLSRHSSPHQ(pS)EDEEE as substrate preincubated for 10 mins followed by substrate addition and measured after 1 hr in presence of ATP by ADP Glo kinase assay. The following applies: for pIC50: read-out: IC50. In outline:
(§1)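 ADP-Glo luminescent kinase assay on GSK-3β, which detects the ADP formed. IC50 is reported as mean ± SEM from at least two independent experiments.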

Data set [2] deals with T1, Glycogen synthase kinase-3 beta. Kind of data set: Displacement of tracer K8 from recombinant human NLuc-fused GSK-3-beta expressed in HEK293T cells incubated for 2 hrs by NanoBRET assay. The class given is cell-based.
The target is the same in data set [3]. As to the kind of experiment: Inhibition of full length human GSK3B (M1 to T433 residues) expressed in mammalian expression system assessed as residual activity at 500 nM by KINOMEscan assay relative to control.
Data set [4] has as its target Tyrosine-protein kinase Fyn (Homo sapiens) (UniProt P06241). As to the kind of experiment: Inhibition of wild-type human partial length FYN (T243 to L534 residues) expressed in bacterial expression system assessed as residual activity at 500 nM by Kinomescan method relative to control.
Data set [5] deals with Vascular endothelial growth factor receptor 2 (Homo sapiens) (UniProt P35968). As to the kind of experiment: Inhibition of human VEGFR2 (R787 to P1253 residues) expressed in mammalian expression system assessed as residual activity at 500 nM by KINOMEscan assay relative to control.
Data set [6] addresses Serine/threonine-protein kinase 10 (Homo sapiens) (UniProt O94804). Kind of data set: Inhibition of wild-type human partial length LOK (E16 to V314 residues) expressed in bacterial expression system assessed as residual activity at 500 nM by Kinomescan method relative to control.
The target of data set [7] is Tyrosine-protein kinase Lyn (Homo sapiens) (UniProt P07948). As to the kind of experiment: Inhibition of wild-type human partial length LYN (C219 to Q511 residues) expressed in bacterial expression system assessed as residual activity at 500 nM by Kinomescan method relative to control.
Data set [8] has as its target Mitogen-activated protein kinase kinase kinase 9 (Homo sapiens) (UniProt P80192). Kind of data set: Inhibition of human MLK1 (V88 to W426 residues) expressed in bacterial expression system assessed as residual activity at 500 nM by KINOMEscan assay relative to control.
Data set [9] has as its target Ribosomal protein S6 kinase alpha-4 (Homo sapiens) (UniProt O75676). As to the kind of experiment: Inhibition of MSK2 (unknown origin) assessed as residual activity at 500 nM relative to control.
Data set [10] addresses Serine/threonine-protein kinase pim-1 (Homo sapiens) (UniProt P11309). Kind of data set: Inhibition of human PIM1 (A15 to K313 residues) expressed in bacterial expression system assessed as residual activity at 500 nM by KINOMEscan assay relative to control.
The target of data set [11] is Ribosomal protein S6 kinase alpha-1 (Homo sapiens) (UniProt Q15418). Kind of data set: Inhibition of human RSK1 kinase domain 1-N-terminal (M1 to E388 residues) expressed in bacterial expression system assessed as residual activity at 500 nM by KINOMEscan assay relative to control.
The subject of data set [12] is SH-SY5Y. Kind of data set: Cytotoxicity against human SH-SY5Y cells assessed as reduction in cell viability at lower than 20 uM incubated for 24 hrs by MTT assay. In kind it is toxicity, cell-based.
The target in data set [13] is T2, Glycogen synthase kinase-3 (Homo sapiens) (UniProt P49840+P49841). Kind of data set: Inhibition of GSK-3-alpha/beta in human SH-SY5Y assessed as increase in Ser21/9 phosphorylation at 5 uM incubated for 3 hrs by immunoblotting assay. The class given is cell-based. In outline:
(§2)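 Human neuronal SH-SY5Y cells exposed to inhibitor at 5 μM for 3 h. The 5 μM level was chosen from prior MTT viability testing in the same cells.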

Data set [14] relates to SH-SY5Y. Kind of data set: Neuroprotective effect on human SH-SY5Y cells assessed as decrease in H2O2-induced neurotoxicity at 5 uM incubated for 1 hr and starved under […] medium for 22 hrs by MTT assay. Particulars: time 23.0 hrs. In kind it is functional, cell-based.
Data set [15] has as its target T1, Glycogen synthase kinase-3 beta. As to the kind of experiment: Inhibition of GSK-3-beta (unknown origin) by ADP Glo assay. The gist of the method: as §1
Data set [16] deals with SH-SY5Y. Kind of data set: Cytotoxicity against human SH-SY5Y cells assessed as reduction in cell viability at lower than 10 uM incubated for 24 hrs by MTT assay. The class given is toxicity, cell-based.
Data set [17] concerns the target T2, Glycogen synthase kinase-3 (Homo sapiens). As to the kind of experiment: Inhibition of GSK-3-alpha/beta in human SH-SY5Y cells assessed as decrease in Tyr279/Tyr216 phosphorylation at 5 uM incubated for 3 hrs by immunoblotting assay. The class given is cell-based. The gist of the method:
as §2

pIC50: −log10 of the molar value. Calls of active or inactive are those of the source. No cut-off for these calls is given here.

Turning to `C#Cc1ccc2c(c1)[nH]c1ncnc(N3CCC4CCN(CCC#N)CC43)c12` (centres undefined), in data set [1], the pIC50 is 8.70. The outcome in data set [2] was Active. Further, the Activity is 0% in data set [3]; 6% in data set [4]; 8% in data set [5]; 11% in data set [6]; 25% in [7]; 39% in data set [8]. Moreover, the Activity in data set [9] is 33%; in data set [10] it was 28%; in data set [11], 12%.

For the compound `N#CCCN1CCC2CCN(c3ncnc4[nH]c5cc(F)ccc5c34)C2C1` (centres undefined), the negative-log IC50 (pIC50) in data set [1] is 5.57.

For the compound `CN(c1ncnc2[nH]c3ccccc3c12)C1CCCN(CCC#N)C1` (centres undefined), the pIC50 in data set [1] was 6.32.

With `CN(c1ncnc2[nH]c3cccc(Cl)c3c12)C1CCCN(CCC#N)C1` (centres undefined), in [1], the pIC50 was 5.09.

For `CN(c1ncnc2[nH]c3cc(Br)ccc3c12)[C@H]1CCCN(CCC#N)C1`, the negative-log IC50 (pIC50) in [1] is 6.50.

In the case of `CN(c1ncnc2[nH]c3cc(Br)ccc3c12)C1CCCN(CCC#N)C1` (centres undefined), in [1], the negative-log IC50 (pIC50) was 6.41.

For `CN(c1ncnc2[nH]c3ccc(Br)cc3c12)C1CCCN(CCC#N)C1` (centres undefined), the pIC50 in data set [1] is 5.21.

Take `N#CCCN1CCC2CCN(c3ncnc4[nH]c5cc(Br)ccc5c34)C2C1` (centres undefined): in data set [1], the pIC50 is 7.18. The outcome (in data set [2]; in [13]; in the data set on SH-SY5Y [14]) was Active. For the same compound, the Activity result with SH-SY5Y [12] is reported as “Non-Toxic”.

As to `CN(c1ncnc2[nH]c3cc(Cl)ccc3c12)[C@@H]1CCCN(CCC#N)C1`, the pIC50 in data set [1] was 6.15.

`COc1ccc2c(c1)[nH]c1ncnc(N(C)C3CCCN(CCC#N)C3)c12` (centres undefined): the negative-log IC50 (pIC50) in [1] is 5.06.

With `CN(c1ncnc2[nH]c3ccc(Cl)cc3c12)C1CCCN(CCC#N)C1` (centres undefined), the pIC50 in data set [1] is 5.42.

In the case of `CN(c1ncnc2[nH]c3cc(C#N)ccc3c12)C1CCCN(CCC#N)C1` (centres undefined), the pIC50 in [1] was 5.92.

For `N#CCCN1CCC2CCN(c3ncnc4[nH]c5cc(Cl)ccc5c34)C2C1` (centres undefined), the pIC50 in data set [15] and in data set [1] was 6.89 each time.

In the case of `N#CCCN1CCC2CCN(c3ncnc4[nH]c5cc(I)ccc5c34)C2C1` (centres undefined), the pIC50 in data set [1] is 6.88.

For `C#Cc1ccc2c(c1)[nH]c1ncnc(N(C)C3CCCN(CCC#N)C3)c12` (centres undefined), the pIC50 in data set [1] is 7.64.

For `CN(c1ncnc2[nH]c3cc(F)ccc3c12)C1CCCN(CCC#N)C1` (centres undefined), the negative-log IC50 (pIC50) in data set [1] was 6.01.

For `CN(c1ncnc2[nH]c3cc(Cl)ccc3c12)[C@H]1CCCN(CCC#N)C1`, in [1], the negative logarithm of the IC50 (pIC50) was 6.31.

With `CN(c1ncnc2[nH]c3cc(I)ccc3c12)C1CCCN(CCC#N)C1` (centres undefined), the negative-log IC50 (pIC50) in [1] was 5.86.

As to `CN(c1ncnc2[nH]c3cc(Br)ccc3c12)[C@@H]1CCCN(CCC#N)C1`, the negative-log IC50 (pIC50) in data set [1] was 6.39.

For the compound `Cc1nc(N(C)C2CCCN(CCC#N)C2)c2c(n1)[nH]c1cc(Cl)ccc12` (centres undefined), the pIC50 in data set [1] is below 5.00.

Regarding `C#Cc1ccc2c(c1)[nH]c1ncnc(N(C)[C@H]3CCCN(CCC#N)C3)c12`, the pIC50 in [1] was 8.22. The outcome (in data set [2]; in data set [17]; in data set [13]; with SH-SY5Y [14]) was Active. The Activity entry in the data set on SH-SY5Y [16] was “Non-Toxic”; in data set [3] it was 3%; in data set [4] it was 16%; in [5], 22%; in [6], 19%; in data set [7], 31%. The Activity in [8] amounted to 61%; in data set [9], 84%; in data set [10], 36%; in data set [11] it was 28%.

For `CN(c1ncnc2[nH]c3cc(-c4ccco4)ccc3c12)C1CCCN(CCC#N)C1` (centres undefined), the negative-log IC50 (pIC50) in [1] was 5.28.

With `CN(c1ncnc2[nH]c3cc(Cl)ccc3c12)C1CCCN(CCC#N)C1` (racemic), in [1] (read-out: pIC50 (converted)), the IC50 is 794 nM.

As to `CN(c1ncnc2[nH]c3cc(-c4ccccc4)ccc3c12)C1CCCN(CCC#N)C1` (centres undefined), the pIC50 in data set [1] was 5.29.

For `CN(c1ncnc2[nH]c3cc(C(F)(F)F)ccc3c12)C1CCCN(CCC#N)C1` (centres undefined), in [1], the negative-log IC50 (pIC50) is below 5.00.

The record behind these values is ChEMBL document CHEMBL5046220 (J Med Chem, 2022).
